Experimental data reported in ChEMBL document CHEMBL1156690, “Synthesis, anti-HIV-1 integrase, and cytotoxic activities of 4-chloro-N-(4-oxopyrimidin-2-yl)-2-mercaptobenzenesulfonamide derivatives” (Eur J Med Chem, 2008).
pIC50: −log10 of the molar value.

Legend:
[1] = biological target: T1, Human immunodeficiency virus type 1 integrase (Human immunodeficiency virus 1, UniProt Q7ZJM1); assay: Inhibition of HIV1 integrase 3' processing activity
Procedure, shortened: (§1)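 HIV-1 integrase (200 nM final) preincubated 30 min at 30 °C with inhibitor in buffer (pH 7.2 MOPS, NaCl, HEPES, EDTA, DTT, 10% glycerol, 7.5 mM MnCl₂, 0.1 mg/ml BSA, 2-mercaptoethanol, 10% DMSO). 20 nM 5'-³²P-labeled linear oligonucleotide substrate then added for 1 h. Quenched with formamide loading dye; products resolved on denaturing 20% polyacrylamide/urea gel. IC₅₀ reported for each step.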

[2] = biological target: T1, Human immunodeficiency virus type 1 integrase; assay: Inhibition of HIV1 integrase strand transfer activity; procedure, shortened: as §1
SR = assay: Growth inhibition of human SR cells; format: functional
Procedure, shortened: (§2)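 Run by the US National Cancer Institute in vitro screen against a panel of 53–57 human tumor cell lines. GI₅₀ is defined as the molar concentration inhibiting 50% net cell growth. TGI is the concentration giving total growth inhibition.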

BT-549 = assay: Growth inhibition of human BT549 cells; format: functional; procedure, shortened: as §2
SNB-19 = assay: Growth inhibition of human SNB19 cells; format: functional; procedure, shortened: as §2
T47D = assay: Growth inhibition of human T47D cells; format: functional; procedure, shortened: as §2
LOX IMVI = assay: Growth inhibition of human LOX IMVI cells; format: functional; details: for TGI / GI50: Homo sapiens, LOX IMVI; procedure, shortened: as §2
MOLT-4 = assay: Growth inhibition of human MOLT4 cells; format: functional; procedure, shortened: as §2
UACC-62 = assay: Growth inhibition of human UACC62 cells; format: functional; procedure, shortened: as §2
HCT-116 = assay: Growth inhibition of human HCT116 cells; format: functional; procedure, shortened: as §2
NCI-H522 = assay: Growth inhibition of human NCI-H522 cells; format: functional; procedure, shortened: as §2
Malme-3M = assay: Growth inhibition of human MALME-3M cells; format: functional; procedure, shortened: as §2
M14 = assay: Growth inhibition of human M14 cells; format: functional; procedure, shortened: as §2
CCRF-CEM = assay: Growth inhibition of human CCRF-CEM cells; format: functional; procedure, shortened: as §2
SK-MEL-5 = assay: Growth inhibition of human SK-MEL-5 cells; format: functional; procedure, shortened: as §2
SF-268 [3] = assay: (§3) Growth inhibition of human SF268 cells; format: functional; procedure, shortened: as §2
EKVX = assay: Growth inhibition of human EKVX cells; format: functional; procedure, shortened: as §2
A498 = assay: Growth inhibition of human A498 cells; format: functional; procedure, shortened: as §2
HCC 2998 = assay: Growth inhibition of human HCC2998 cells; format: functional; procedure, shortened: as §2
SNB-75 = assay: Growth inhibition of human SNB75 cells; format: functional; procedure, shortened: as §2
HOP-62 = assay: Growth inhibition of human HOP62 cells; format: functional; procedure, shortened: as §2
SN12C = assay: Growth inhibition of human SN12C cells; format: functional; procedure, shortened: as §2
KM12 = assay: Growth inhibition of human KM12 cells; format: functional; procedure, shortened: as §2
SF-268 [4] = assay: as §3; format: functional; procedure, shortened: as §2; remark: listed apart in the source
NCI-H322M = assay: Growth inhibition of human NCI-H322M cells; format: functional; procedure, shortened: as §2

T1 sequence (Q7ZJM1 whole entry): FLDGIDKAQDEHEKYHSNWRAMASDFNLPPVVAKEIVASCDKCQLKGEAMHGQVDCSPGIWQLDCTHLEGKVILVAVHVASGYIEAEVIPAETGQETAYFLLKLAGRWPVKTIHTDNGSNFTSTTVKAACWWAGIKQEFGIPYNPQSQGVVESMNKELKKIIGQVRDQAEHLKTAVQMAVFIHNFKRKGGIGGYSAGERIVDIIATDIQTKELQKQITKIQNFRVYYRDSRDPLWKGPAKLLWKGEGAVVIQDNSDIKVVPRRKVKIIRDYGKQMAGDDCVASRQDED

## Cc1cc(S(=O)(=O)Nc2nc3cc(C(C)(C)C)sc3c(=O)n2N)c(S)cc1Cl
[1]
  pIC50: 4.22
[2]
  pIC50: 4.46

## Cc1cc(S(=O)(=O)Nc2nc3ccccc3c(=O)n2Cc2ccco2)c(S)cc1Cl
SR
  GI50: 19.5 µM
  TGI: 40.7 µM
[1]
  pIC50: 4.11
BT-549
  GI50: 15.7 µM
  TGI: 51.9 µM
SNB-19
  GI50: < 0.01 µM
  TGI: 88.8 µM
T47D
  GI50: 15 µM
  TGI: 81.4 µM
LOX IMVI
  growth inhibitory concentration: 16.1 µM
  TGI: 59.3 µM
[2]
  pIC50: 4.38
MOLT-4
  GI50: 18.6 µM
  TGI: 70.6 µM

## Cc1cc(S(=O)(=O)Nc2nc3scc(C)c3c(=O)n2N)c(S)cc1Cl
[1]
  pIC50: < 4.00
[2]
  pIC50: 4.09

## Cc1cc(S(=O)(=O)Nc2nc3cc(-c4ccc(Cl)cc4)sc3c(=O)n2Cc2ccccc2)c(S)cc1Cl
SR
  GI50: > 100 µM
UACC-62
  GI50: > 100 µM
[1]
  pIC50: 5.22
HCT-116
  GI50: > 100 µM
BT-549
  GI50: > 100 µM
NCI-H522
  GI50: > 100 µM
SNB-19
  GI50: > 100 µM
Malme-3M
  GI50: > 100 µM
M14
  GI50: > 100 µM
CCRF-CEM
  GI50: > 100 µM
SK-MEL-5
  GI50: > 100 µM
SF-268 [3]
  GI50: > 100 µM
T47D
  GI50: > 100 µM
LOX IMVI
  GI50: > 100 µM
EKVX
  GI50: > 100 µM
A498
  GI50: > 100 µM
[2]
  pIC50: 5.40
HCC 2998
  GI50: > 100 µM
SNB-75
  GI50: > 100 µM
HOP-62
  GI50: > 100 µM
SN12C
  GI50: > 100 µM
KM12
  GI50: > 100 µM
SF-268 [4]
  GI50: > 100 µM
MOLT-4
  GI50: > 100 µM

## O=C(Nc1ccccc1)c1cc(S(=O)(=O)Nc2nc3ccccc3c(=O)[nH]2)c(SCc2ccccc2)cc1Cl
[1]
  pIC50: 4.14
[2]
  pIC50: 4.44

## Cc1cc(S(=O)(=O)Nc2nc3ccsc3c(=O)[nH]2)c(SCc2ccccc2)cc1Cl
[1]
  pIC50: < 4.00
[2]
  pIC50: 4.15

## Cc1cc(S(=O)(=O)Nc2nc3ccsc3c(=O)n2Cc2ccco2)c(S)cc1Cl
SR
  GI50: 9.9 µM
  TGI: 29.7 µM
[1]
  pIC50: 4.21
[2]
  pIC50: 4.28
MOLT-4
  GI50: 19.4 µM
  TGI: 84.2 µM

## O=C(Nc1ccc(Cl)cc1)c1cc(S(=O)(=O)Nc2nc3ccccc3c(=O)[nH]2)c(SCc2ccccc2)cc1Cl
[1]
  pIC50: < 4.00
[2]
  pIC50: 4.28

## Cc1cc(S(=O)(=O)Nc2nc(=O)c3ccccc3n2C)c(SCc2ccccc2)cc1Cl
[1]
  pIC50: < 4.00
[2]
  pIC50: 4.05

## Cc1cc(S(=O)(=O)Nc2nc3cc(-c4ccsc4)sc3c(=O)n2Cc2ccco2)c(S)cc1Cl
SR
  GI50: > 100 µM
UACC-62
  GI50: > 100 µM
[1]
  pIC50: 5.10
HCT-116
  GI50: > 100 µM
BT-549
  GI50: > 100 µM
NCI-H522
  GI50: > 100 µM
SNB-19
  GI50: > 100 µM
Malme-3M
  GI50: > 100 µM
NCI-H322M
  GI50: > 100 µM
M14
  GI50: > 100 µM
CCRF-CEM
  GI50: > 100 µM
SK-MEL-5
  GI50: > 100 µM
SF-268 [3]
  GI50: > 100 µM
T47D
  GI50: > 100 µM
LOX IMVI
  GI50: > 100 µM
EKVX
  GI50: > 100 µM
A498
  GI50: > 100 µM
[2]
  pIC50: 5.22
HCC 2998
  GI50: > 100 µM
SNB-75
  GI50: > 100 µM
HOP-62
  GI50: > 100 µM
SN12C
  GI50: > 100 µM
KM12
  GI50: > 100 µM
SF-268 [4]
  GI50: > 100 µM
MOLT-4
  GI50: > 100 µM

## Cc1cc(S(=O)(=O)Nc2nc3cc(C(C)(C)C)sc3c(=O)n2Cc2ccccc2)c(S)cc1Cl
[1]
  pIC50: 4.66
[2]
  pIC50: 5.40

## Cc1cc(S(=O)(=O)Nc2nc3ccsc3c(=O)n2N)c(S)cc1Cl
[1]
  pIC50: 4.19
[2]
  pIC50: 4.28

## NC(=O)c1cc(S(=O)(=O)Nc2nc3ccccc3c(=O)[nH]2)c(SCc2ccccc2)cc1Cl
[1]
  pIC50: < 4.00
[2]
  pIC50: < 4.00

## Cc1cc(S(=O)(=O)Nc2nc3cc(Cl)ccc3c(=O)[nH]2)c(SCc2ccccc2)cc1Cl
[1]
  pIC50: 4.33
[2]
  pIC50: 4.48

## COc1ccc(NC(=O)c2cc(S(=O)(=O)Nc3nc4ccccc4c(=O)[nH]3)c(SCc3ccccc3)cc2Cl)cc1
[1]
  pIC50: < 4.00
[2]
  pIC50: 4.03

## Cc1cc(S(=O)(=O)Nc2nc3n[nH]cc3c(=O)n2N)c(S)cc1Cl
[1]
  pIC50: < 4.00
[2]
  pIC50: < 4.00

## Cc1cc(S(=O)(=O)Nc2nc3cscc3c(=O)n2Cc2ccccc2)c(S)cc1Cl
[1]
  pIC50: 4.10
NCI-H322M
  GI50: 18.2 µM
  TGI: 45.9 µM
CCRF-CEM
  GI50: 14 µM
  TGI: 47.6 µM
T47D
  GI50: 4.5 µM
  TGI: 40.8 µM
LOX IMVI
  GI50: 18.2 µM
  TGI: 51.6 µM
[2]
  pIC50: 4.51
HCC 2998
  GI50: 18.9 µM
  TGI: 68.5 µM
HOP-62
  GI50: 16.5 µM
  TGI: 39.3 µM
SN12C
  GI50: 16.6 µM
  TGI: 54.5 µM
KM12
  GI50: 19.9 µM
  TGI: 74.7 µM
MOLT-4
  GI50: 3.9 µM
  TGI: 32.5 µM

## Cc1cc(S(=O)(=O)Nc2nc3cscc3c(=O)n2N)c(S)cc1Cl
[1]
  pIC50: 4.16
SF-268 [3]
  GI50: 17.7 µM
  TGI: 68.1 µM
[2]
  pIC50: 4.37
SNB-75
  GI50: 15 µM
  TGI: 58.5 µM

## Cc1cc(S(=O)(=O)Nc2nc3ccsc3c(=O)n2Cc2ccccc2)c(S)cc1Cl
UACC-62
  GI50: 19.5 µM
  TGI: 44.4 µM
[1]
  pIC50: 4.28
HCT-116
  GI50: 19.2 µM
  TGI: 37.7 µM
Malme-3M
  GI50: 19.9 µM
  TGI: 56.1 µM
NCI-H322M
  GI50: 19.5 µM
  TGI: 48.8 µM
M14
  GI50: 19.8 µM
  TGI: 49.6 µM
SK-MEL-5
  GI50: 12.5 µM
  TGI: 34.2 µM
A498
  GI50: 14.2 µM
  TGI: 49.3 µM
[2]
  pIC50: 4.54
HOP-62
  GI50: 19.7 µM
  TGI: 46.6 µM
KM12
  GI50: 19.9 µM
  TGI: 48.2 µM

## Cc1cc(S(=O)(=O)Nc2nc3sc(C)c(C)c3c(=O)n2N)c(S)cc1Cl
[1]
  pIC50: 4.26
[2]
  pIC50: 4.41

## Cc1cc(S(=O)(=O)Nc2nc(N)n[nH]2)c(S)cc1Cl
[1]
  pIC50: 5.32
[2]
  pIC50: 5.31

## Cc1cc(S(=O)(=O)Nc2nc3ccccc3c(=O)[nH]2)c(SCc2ccccc2)cc1Cl
[1]
  pIC50: < 4.00
[2]
  pIC50: 4.08

## COc1cc2nc(NS(=O)(=O)c3cc(C)c(Cl)cc3S)n(N)c(=O)c2cc1OC
[1]
  pIC50: < 4.00
[2]
  pIC50: < 4.00

## Cc1cc(S(=O)(=O)Nc2nc3cscc3c(=O)[nH]2)c(SCc2ccccc2)cc1Cl
[1]
  pIC50: < 4.00
[2]
  pIC50: 4.11

## Cc1cc(S(=O)(=O)Nc2nc3ccccc3c(=O)n2N)c(S)cc1Cl
UACC-62
  GI50: 19.7 µM
  TGI: 49.2 µM
[1]
  pIC50: < 4.00
NCI-H522
  GI50: 19 µM
  TGI: 50.8 µM
SNB-19
  GI50: 15.7 µM
  TGI: 47.2 µM
EKVX
  GI50: 14.8 µM
  TGI: 29.2 µM
[2]
  pIC50: < 4.00
SNB-75
  GI50: 13.3 µM
  TGI: 32.7 µM
SF-268 [4]
  GI50: 7.2 µM
  TGI: 40.1 µM

## Cc1ccc(NC(=O)c2cc(S(=O)(=O)Nc3nc4ccccc4c(=O)[nH]3)c(SCc3ccccc3)cc2Cl)cc1
[1]
  pIC50: < 4.00
[2]
  pIC50: 4.11
